Bioassay records from PubChem.
KLK5 inh: kallikrein 5 (human) inhibition; inhibition, % at 5 µM; 210,000 compounds, 0.59% hits; recombinant hK5, fluorogenic AMC substrate cleavage; Q9Y337;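 active = inhibition of 40% or more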;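 note: 0% = enzyme controls without compound and 100% = no-enzyme blanks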
FXIIa inh: blocks human coagulation factor XIIa protease activity | purified FXIIa, Boc-QGR-AMC fluorogenic substrate, 2 h | inhibition, % at 5 µM | 220,000 compounds, 0.3% hits | AID 800; in the data active = inhibition above about 40%;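 note: 0% = enzyme with no compound and 100% = blank without enzyme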
FXIa inh: factor XIa (human) inhibition; inhibition, % at 5 µM; purified FXIa, Boc-Glu-Ala-Arg-AMC fluorogenic substrate; 220,000 compounds, 0.14% hits; AID 798;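 active = inhibition of at least 40%; inactive = inhibition below 40%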;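 note: fluorescence of freed AMC excited at 355 nm; 0% = enzyme without compound and 100% = no enzyme blank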
thrombin 1536: inhibitors of human thrombin. alpha-thrombin, Boc-VPR-AMC fluorogenic substrate cleavage. inhibition, % at 5 µM. P00734. 220,000 compounds, 0.26% hits. AID 1046;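 active = inhibition at or above 40%; inactive = inhibition below 40%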;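 note: 0% = enzyme with no compound and 100% = wells without enzyme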
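signal = AMC fluorescence, 355/460 nm | material = human alpha-thrombin enzyme | control set = enzyme without compound as high, wells lacking enzyme as low | times = reaction at room temperature | read-out basis = percent inhibition scaled between no-compound controls and no-enzyme blanks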
HSV replic up: HSV replication enhancement | maximum fold increase | 220,000 compounds, 0.005% hits | AID 1956 | HSV replication augmentation in cells, fold increase; in the data active = maximum fold increase above about 1.5; tested in PC3 cells
Furin inhibitor: inhibitors of human furin; inhibition, % at 20 µM or 30 µM; 220,000 compounds, 0.061% hits; purified furin, fluorogenic substrate cleavage; in the data active = inhibition above about 25%
* = called active by the depositor; i = inactive; · = no result shown. Only some compounds are listed: those with a hit (about 1% of all), similar ones and a draw of the others.

SMILES	KLK5 inh	FXIIa inh	FXIa inh	thrombin 1536	HSV replic up	Furin inhibitor
Cc1nn2c(NCCCN(C)C)c3c(nc2c1-c1ccccc1)CCC3	56*	3	3	68*	i	-2
COC(=O)C1=C[C@@H](C(=O)OC)[C@@H]2C3=C(C(=O)[C@@]2(C)NC(=O)c2ccccc2)[C@H](C)n2c(=O)n(C)c(=O)n2[C@@H]3C1	·	·	·	·	i	·
Cc1cc(C)cc(NC(=O)Cn2nnc3ccccc3c2=O)c1	0	14	1	0	i	-24
c1cncc(-c2csc(NCc3ccco3)n2)c1	11	46*	15	1	i	-10
CCN(CC)S(=O)(=O)c1cc(C(=O)NCCN2CCOCC2)ccc1Cl	0	7	-2	-7	i	-8
COc1ccc(C(=O)NCCN2CCOCC2)cc1OC	-7	6	5	-4	i	30*
O=C(c1cc2cc(Br)ccc2o1)N1CCOCC1	·	11	0	-1	i	-15
COc1ccc(C(=O)c2cnc3cc4c(cc3c2C)OCO4)cc1	74*	0	9	34	i	-6
CCOc1ccccc1Cn1c(=O)sc2ccccc21	-4	3	-3	-2	i	-21
O=C(CSc1nnc(-c2ccccc2)c(-c2ccccc2)n1)Nc1ccc(Br)cn1	2	28	23	62*	i	-8
CCCCOC(=O)n1ccc(C(=O)Nc2ccccc2OC)n1	4	16	3	45*	i	-16
Cc1nc2c(C)cccn2c1/C(O)=C1\C(=O)C(=O)N(CCN(C)C)C1c1ccccc1 (centres undefined)	0	4	-1	-8	i	-4
COc1cccc(C(=O)COC(=O)c2ccc(NC(C)=O)cc2)c1	-16	7	5	-13	i	2
COC(=O)c1ccc(COC(=O)CNS(=O)(=O)c2ccccc2)cc1	23	26	31	55*	i	-12
CN(C)c1ccc(P(=O)(OCc2ccccc2)C(O)c2ccncc2)cc1 (centres undefined)	-9	23	11	3	·	-17
CCCOP(=O)(c1ccc(N(C)C)cc1)C(Nc1ccccc1)c1ccc(N(C)C)cc1 (centres undefined)	-4	10	8	-2	i	28*
COc1ccc(CNCC(=O)Nc2cccc(S(N)(=O)=O)c2)cc1	1	8	-1	-2	i	-23
Cc1cccc(NC(=O)CSCc2c(C)noc2C)c1C	8	56*	35	0	i	-27
COc1cc(S(=O)(=O)N2CCN(C(=O)c3ccccc3)CC2)c(OC)cc1Br	-2	5	-2	1	i	-24
CCCNC(=O)CSc1nc2ccccc2c(=O)n1CCC	30	7	10	30	i	-9
CCCCOC(=O)CCCN1C(=O)/C(=C2\SC(=S)N(CCCC(=O)OCCCC)C2=O)SC1=S	9	17	3	11	i	-22
S=C(NCCc1ccccc1)Nc1ccc(Br)cn1	52*	30	40*	21	i	-2
Cc1cc(Cl)ccc1Oc1ccccc1C(=O)CC#N	-8	5	-3	-7	i	-19
CCOC(=O)C(CC)Sc1nc2c(c(=O)[nH]c(=O)n2C)n1C/C=C(/C)Cl (centres undefined)	2	10	2	7	i	28*
CCOCC(=O)Nc1ccccc1C(=O)N1CCOCC1	-14	3	-2	1	i	-17
SMILES	KLK5 inh	FXIIa inh	FXIa inh	thrombin 1536	HSV replic up	Furin inhibitor
Cc1nn2c(CN(C(=O)CN3CCOCC3)c3ccccc3)nnc2c2ccccc12	30	42*	26	10	i	-3
Cc1cccc(NC(=S)NC(=O)/C=C/c2ccccc2)n1	27	26	29	50*	i	-4
COc1ccc(OC)c(Cc2nnc(CCC(=O)N3CCCCCC3)o2)c1	-3	5	-6	10	i	-18
COc1cc(/C=C(/C#N)C(=O)c2c(C)[nH]c3ccccc23)ccc1OCC#N	42*	25	22	14	i	12
COc1ccc(NS(=O)(=O)c2ccc(NS(=O)(=O)c3ccc(C)cc3)cc2)nn1	65*	2	0	4	i	-18
CCN1CCN(c2cc(C(C)(C)C)nc3c(-c4ccccc4)c(C)nn23)CC1	47*	2	0	13	i	4
